# Bioassay records: PubChem, The Scripps Research Institute Molecular Screening Center
# This is a sample that favours compounds with a hit; in the whole collection about 4.5% have one here.
# TAAR1 agonist – agonists of human TAAR1; CHO RD-HGA16 TAAR1, Fluo-8 calcium fluorescence; vehicle wells 0%, saturating PEA agonist 100%; 360,000 tested, 0.99% active; AID 624467; Q96RJ0; activation, % at 3 µM;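 active = activation above the mean activation of all test compounds in the run plus 3 SD, cut at about 38% in these data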
# Target sequence (Q96RJ0 whole entry, looked up): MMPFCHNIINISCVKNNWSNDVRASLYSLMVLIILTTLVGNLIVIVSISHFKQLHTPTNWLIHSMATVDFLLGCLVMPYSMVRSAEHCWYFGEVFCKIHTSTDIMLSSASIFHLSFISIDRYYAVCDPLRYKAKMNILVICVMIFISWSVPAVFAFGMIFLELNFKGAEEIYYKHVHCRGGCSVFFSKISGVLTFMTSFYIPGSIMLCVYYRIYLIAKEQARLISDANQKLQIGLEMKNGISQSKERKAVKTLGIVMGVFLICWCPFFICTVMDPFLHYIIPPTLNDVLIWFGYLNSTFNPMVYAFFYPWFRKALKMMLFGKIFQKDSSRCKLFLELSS
#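 Assay system – CHO-derived RD-HGA16 cells with stable Gα16 and human TAAR1 · Compound dosing – one-point dosing at 3 µM (nominal) · Incubation – 17-24 h seeding, 75 min 37 °C dye, 30 min RT · Measured by – kinetic Fluo-8 calcium fluorescence · Control set – DMSO vehicle as 0%, PEA at EC100 as 100% · Repeats – single well for each compound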
# GPR7 antag – antagonists of human GPR7 (neuropeptides B/W receptor 1) | inhibition, % at 4.4 µM | 290,000 tested, 1.1% active | P48145 | GPR7-expressing cells, fluorescence antagonist assay; in the data active = inhibition above about 16%, passing the limit was not always enough;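 also: cells stimulated with the agonist NPW; 0% = agonist with vehicle and 100% = vehicle without agonist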
# Target sequence (P48145 whole entry, looked up): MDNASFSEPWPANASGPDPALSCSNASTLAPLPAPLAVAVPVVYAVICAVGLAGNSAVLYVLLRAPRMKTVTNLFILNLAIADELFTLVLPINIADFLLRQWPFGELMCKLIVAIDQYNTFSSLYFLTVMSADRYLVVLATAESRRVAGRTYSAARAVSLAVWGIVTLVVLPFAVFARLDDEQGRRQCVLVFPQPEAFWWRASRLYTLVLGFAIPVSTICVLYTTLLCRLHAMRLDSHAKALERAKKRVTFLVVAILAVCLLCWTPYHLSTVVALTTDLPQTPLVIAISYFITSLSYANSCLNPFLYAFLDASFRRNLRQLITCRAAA
# TAAR1 antag – antagonists of human TAAR1; CHO RD-HGA16 TAAR1, Fluo-8 calcium fluorescence, antagonist; Q96RJ0; inhibition, % at 3 µM; 360,000 tested, 1.5% active;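 active = inhibition above a per-plate cutoff, the mean inhibition of test compounds on that plate plus 3 SD, cut at about 49% in these data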;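 also: 0% = DMSO plus EC80 beta-PEA response and 100% = DMSO alone without agonist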
#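 Test system: RD-HGA16 CHO cells with stable hTAAR1 and Gα16 / Probe or stimulus: EC80 β-phenethylamine stimulus / Times: seeding 17-24 h prior, 75-min 37 °C, 30-min RT dye loading / Detection: Fluo-8 calcium-sensitive fluorescence / Read-out basis: % inhibition scaled between DMSO and EC80 PEA controls / Repeats: singlicate, one well per test compound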
# OX1R antag-1 – blocks the human orexin 1 receptor | OX1R-expressing cells, FRET antagonist read-out | inhibition, % at 6.6 µM | 330,000 tested, 1.8% active | AID 485270; in the data active = inhibition mostly above about 38%, no sharp cut-off; inactive = mostly below about 40%;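 also: 0% = agonist challenge alone and 100% = reference antagonist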
# CHO parental Ca – signal in parental CHO cells, OX1R antagonist counter-screen; parental CHO-K1, ATP-induced calcium, Fluo-8 fluorescence; 330,000 tested, 0.63% active; inhibition, % at 5.6 µM; AID 463079;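 active = inhibition above that plate's mean sample inhibition plus 3 SD, cut at about 26% in these data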;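 also: 0% = ATP-challenged DMSO wells and 100% = DMSO wells without ATP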
#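 Measured by: calcium-sensitive Fluo-8 fluorescence / Test system: CHO parental line / Controls: ATP-challenged DMSO wells low, unchallenged DMSO wells high / Measure: % inhibition / Compound: single nominal dose of 5.6 µM per compound / Replicates: single well per compound, no replicates / Reagent: ATP as calcium-mobilizing challenge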
# OX1R antag-2 – antagonists of human orexin 1 receptor. CHO/OX1R cells, Fluo-8 calcium fluorescence, orexin A. 330,000 tested, 0.43% active. O43613. inhibition, % at 5 µM;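 active = inhibition above its plate's threshold, mean inhibition of all tested compounds on the plate plus 3 SD, cut at about 37% in these data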;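 also: 0% = orexin A challenge wells and 100% = SB-334867-A antagonist wells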
# GPR7 antag cf – confirmation of human GPR7 antagonists; shares compounds with GPR7 antag; GPR7-expressing cells, calcium fluorescence antagonist mode; inhibition, % at 4.4 µM; 2,400 tested, 52% active; AID 1952; in the data active = inhibition above about 24%;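 also: stimulated with the GPR7 agonist NPW; 0% = agonist plus vehicle and 100% = vehicle alone without agonist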
# MCHR1 antagonist – MCHR1 (human) antagonism in GPR7 counter-screen. shares compounds with GPR7 antag. MCHR1-expressing cells, fluorescence antagonist assay. 2,400 tested, 62% active. inhibition, % at 4.4 µM; in the data active = inhibition above about 22%;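 also: 0% = vehicle with agonist and 100% = vehicle without agonist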
# * = called active by the depositor; / = no result given.
SMILES,TAAR1 agonist,GPR7 antag,TAAR1 antag,OX1R antag-1,CHO parental Ca,OX1R antag-2,GPR7 antag cf,MCHR1 antagonist
Cc1cc(C(=O)CSc2nnnn2-c2ccccc2)c(C)n1CC1CCCO1 (stereo unspecified),4,1,3,18,-1,-15,/,/
Cc1nn(-c2ccc(NC(=O)c3ccncc3)cc2)c(C)c1Cl,19,32*,38,/,/,/,52*,65*
CC1(c2nnnn2Cc2ccccc2)CCC(=O)N1Cc1cccc(C(F)(F)F)c1 (stereo unspecified),7,/,-16,/,/,/,/,/
CC(=O)N(C)C[C@@H]1OCc2ccccc2-c2c(n(C)c3ccccc23)C(=O)N([C@@H](C)CO)C[C@@H]1C,0,/,-13,/,/,/,/,/
COCCN(C(=O)CCSc1ccc(F)cc1)c1c(N)n(Cc2ccccc2)c(=O)[nH]c1=O,0,/,7,6,-12,-41,/,/
CCOC(=O)C1CCCN(C(=O)c2cnn3c(C(F)(F)F)cc(-c4ccccc4)nc23)C1 (stereo unspecified),1,25*,18,9,-24,-19,14,10
COc1c(Br)cc(Br)cc1/C=N/n1c(C)nnc1C,0,27*,-4,13,-10,-17,0,10
NC(=O)c1ccc(NCCc2cccs2)cc1,15,/,-21,/,/,/,/,/
COc1ccc(S(=O)(=O)N2CCCC2CNC(=O)C(=O)NCc2ccccn2)cc1 (stereo unspecified),0,/,2,15,-18,-19,/,/
Cc1cc(C)n(-c2ccc(C(=O)Nc3ccc(S(=O)(=O)NCc4ccco4)cc3)cc2)n1,15,45*,62*,29,30,28,67*,70*
O=C(CN1C(=O)c2ccc([N+](=O)[O-])cc2C1=O)Nc1cc(S(=O)(=O)N2CCOCC2)ccc1Cl,2,/,-2,43,-17,-15,/,/
CN(C(=O)CN1C(=O)C2C3CC(C(Br)C3Br)C2C1=O)C1CCCCC1 (stereo unspecified),35,23*,17,7,-14,-2,39*,4
NS(=O)(=O)c1cccc(NC(=O)CC2(CC(=O)O)CCCC2)c1,0,1,-11,3,7,-9,/,/
CC(C(=O)N1CCN(Cc2ccc3c(c2)OCO3)CC1)c1ccc([N+](=O)[O-])cc1 (stereo unspecified),12,27*,0,26,-20,-26,27*,27*
CC1=C(C(=O)N(C(C)C)C(C)C)CC(CC(=O)NC2CCCC2)C(=O)N1Cc1ccccc1 (stereo unspecified),0,/,-15,/,/,/,/,/
CC(=O)Nc1ccc(NC(=O)C2CCC(CNS(=O)(=O)c3cccc4nsnc34)CC2)cc1 (stereo unspecified),7,-18,8,44,12,-7,/,/
COCc1[nH]nc2c1C(c1ccc3c(c1)OCO3)N(Cc1ccccc1)C2=O (stereo unspecified),1,/,9,/,/,/,/,/
COCCCNC(=S)N1CCN(c2nc(-c3ccccc3)cs2)CC1,10,1,37,22,-1,-16,/,/
Cc1ccc(C)c(NC(=S)NCCN(C2CCCCC2)C2CCCC2)c1,2,46*,2,17,-26,-34,44*,36*
COc1cc(/C=C/C(=O)OCC(=O)NNC(=O)c2cc(Cl)ccc2OC)ccc1O,1,/,20,3,-11,-17,/,/
CSc1nnc(-c2ccccc2Cl)n1N,16,24*,7,8,6,-11,-10,-3
Nc1nc2ccccc2n1CCN1CCCC1,/,33*,/,24,-5,-15,-8,2
O=C1C2C3C=CC(C3)C2C(=O)N1c1ccc(-c2nc3ccccc3o2)cc1 (stereo unspecified),5,40*,2,22,-3,-13,12,1
O=C(NCc1nc(-c2ccc(C(F)(F)F)cc2)no1)Nc1ccc(F)cc1F,1,-9,-8,9,12,-8,/,/
CCC(=O)Nc1ccc(N/C(N)=N/c2nc(C)cc(C)n2)cc1,4,6,-7,-1,0,-17,/,/
SMILES,TAAR1 agonist,GPR7 antag,TAAR1 antag,OX1R antag-1,CHO parental Ca,OX1R antag-2,GPR7 antag cf,MCHR1 antagonist
CC1=N/C(=C\c2ccc([N+](=O)[O-])cc2)C(=O)N1c1ccc(C)c(Cl)c1,-1,/,5,/,/,/,/,/
COC(=O)c1cccn(CC(=O)c2ccc(Cl)cc2)c1=O,0,-7,12,2,-5,-1,/,/
CCn1cc([N+](=O)[O-])c(C(=O)N2N=C(c3ccc(O)c(OC)c3)CC2c2ccccc2O)n1 (stereo unspecified),12,-10,28,14,-23,-16,/,/
CC(C)[C@H](NC(=O)NC1CCCc2ccccc21)C(=O)O (stereo partly specified),15,-3,4,8,-6,-23,/,/
Cc1ccccc1Nc1nc(N)nc(CCl)n1,2,-6,-34,-1,-11,-2,/,/
Cc1cc(Cl)ccc1OC(C)C(=O)Nc1ccc(S(=O)(=O)N2CCOCC2)cc1 (stereo unspecified),23,35*,31,-7,14,12,24,26*
COc1ccc(CNC(=O)C2CCCN(S(=O)(=O)c3cnc[nH]3)C2)cc1 (stereo unspecified),0,29*,2,15,0,-11,-12,-8
Cc1cc(C)c(S(=O)(=O)NC2CC(C)(C)NC(C)(C)C2)cc1C,2,101*,0,14,17,2,-4,2
Cc1nn(CC(=O)Nc2ccccc2C(F)(F)F)c(=O)c2cccn12,4,31*,-22,8,-9,-5,9,1
N/C(=N\OC(=O)COc1ccccc1)c1ccc(Cl)cc1,-1,24*,2,6,12,-12,-5,8
CCC(C)(C(=O)NC1CCCC1)N(Cc1ccco1)C(=O)c1ccc2c(c1)OCO2 (stereo unspecified),4,31*,-4,11,-11,-30,37*,20
c1ccc(-c2nc3ccccc3o2)nc1,0,0,-9,8,-5,-2,/,/
CN(CCOc1ccccc1)C(=S)Nc1ccc(OC(F)F)cc1,8,31*,-3,5,-7,-17,15,32*
Cc1ccc(C(=O)N/N=C/c2ccoc2)cc1C,0,26*,-5,5,-9,-50,4,6
CC(=O)c1ccc(NC(=O)CSc2ccc(-c3sc(C)nc3C)nn2)cc1,13,26*,64*,19,-3,-7,43*,76*
